Test results reported in ChEMBL document CHEMBL3046913, “Feeding deterrence and contact toxicity of Stemona alkaloids-a source of potent natural insecticides” (2002).
In brackets after ≈: the same amount, converted by molar mass. Activity calls are given as the source filed them. The calls are words filed in the database; no cut-off is given here.

Experiments:
[1] = system: Spodoptera littoralis; test: Insecticidal activity against neonate larvae of Spodoptera littoralis after 5 days; type: functional; details: 120 h
How it was run: (§1)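 Chronic diet assay: neonate larvae (n = 20) from a lab colony were kept on artificial diet spiked via MeOH with eight concentrations of pure alkaloid (0.1-500 ppm). After 5 days in a moist chamber, dark, at 26 °C, survival and weight of survivors were compared with solvent-treated controls. LC50 and EC50 (50% growth inhibition) were derived by probit-log analysis. Run in triplicate.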

[2] = system: Spodoptera littoralis; test: Growth inhibition of neonate larvae of Spodoptera littoralis after 5 days; type: functional; details: 120 h; how it was run: as §1
[3] = system: Spodoptera littoralis; test: Antifeedant activity against fifth instar larvae of Spodoptera littoralis assessed as < 5% of total area of treated leaf disks in each petri dish consumed at 0.001 ug/cm2 after 24 hr by leaf disk choice assay; type: functional, organism-based
How it was run: (§2)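 Leaf disk choice test with fifth instar larvae (about 70 mg each). Lettuce disks of 1.33 cm2 were treated on the upper surface with pure compound at 1-0.001 µg/cm2 in MeOH; controls got solvent only. Two treated and two control disks were placed on moist filter paper with two larvae. Scoring was done when about 50% of control area (0.665 cm2) was eaten, 24 h maximum. Three trials in duplicate, six replicates.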

[4] = system: Spodoptera littoralis; test: Antifeedant activity against fifth instar larvae of Spodoptera littoralis assessed as inhibition of feeding without tasting treated leaf disk at 0.1 ug/cm2 after 24 hr by leaf disk choice assay; type: functional, organism-based; how it was run: as §2
[5] = system: Spodoptera littoralis; test: Toxicity in neonate larvae of Spodoptera littoralis at 133 ug/dm2 after 48 hr; type: functional, organism-based
How it was run: (§3)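 Contact toxicity: glass vials were coated with seven concentrations of test compound and the solvent evaporated. Twenty neonate larvae were held in the vials for 3 h, then given artificial diet. Survival was read at 48 h and LC50 derived by probit-log analysis. Run in triplicate or duplicate.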

[6] = system: Spodoptera littoralis; test: Antifeedant activity against fifth instar larvae of Spodoptera littoralis assessed as inhibition of feeding without tasting treated leaf disk at 0.01 ug/cm2 after 24 hr by leaf disk choice assay; type: functional, organism-based; how it was run: as §2
[7] = system: Spodoptera littoralis; test: Antifeedant activity against fifth instar larvae of Spodoptera littoralis assessed as inhibition of feeding without tasting treated leaf disk at 1 ug/cm2 after 24 hr by leaf disk choice assay; type: functional, organism-based; how it was run: as §2
[8] = system: Spodoptera littoralis; test: Toxicity in neonate larvae of Spodoptera littoralis after 48 hr; type: functional; how it was run: as §3
[9] = system: Spodoptera littoralis; test: Antifeedant activity against fifth instar larvae of Spodoptera littoralis at 0.001 ug/cm2 after 24 hr by leaf disk choice assay; type: functional, organism-based; how it was run: as §2
[10] = system: Spodoptera littoralis; test: Toxicity in sixth instar larvae of Spodoptera littoralis assessed as survival at 100 ug/larvae treated directly into hemolymph after 48 hr
[11] = system: Spodoptera littoralis; test: Antifeedant activity against fifth instar larvae of Spodoptera littoralis assessed as 5 to 20% of total area of treated leaf disks in each petri dish consumed at 0.01 ug/cm2 after 24 hr by leaf disk choice assay; type: functional, organism-based; how it was run: as §2

| SMILES | LC50 [1] [µg/mL] | EC50 (50% growth inhibition) [2] [µg/mL] | AFI [3] | AFI [4] | AFI [5] | AFI [6] | AFI [7] | LC50 [8] [microg/dm2] | AFI [9] | Survival [10] [%] | AFI [11] |
| --- | --- | --- | --- | --- | --- | --- | --- | --- | --- | --- | --- |
| CC[C@H](O)C[C@@]12[C@@H]3C[C@H]4[C@H]5[C@H](C)/C(=C6/OC(=O)C(C)=C6OC)O[C@]5(O3)[C@H]1CCN42 [2'-HYDROXYSTEMOFOLINE] | 30.3 (≈ 75.2 µM) | 38.5 (≈ 95.3 µM) |  |  |  |  |  |  |  |  |  |
| C/C=C(\C)C(=O)O[C@H]1C[C@@H](OC(C)=O)[C@@]2(C(=O)OC)CO[C@H]3[C@@H](O)[C@@](C)([C@]45O[C@@]4(C)[C@@H]4C[C@H]5O[C@@H]5OC=C[C@@]54O)[C@H]4[C@]1(CO[C@]4(O)C(=O)OC)[C@@H]32 [AZADIRACHTIN A] | 8.2 (≈ 11.4 µM) |  | Active | Active | inactive | Active | Active |  |  |  |  |
| CC/C=C/[C@@]12[C@@H]3C[C@H]4[C@H]5[C@H](C)/C(=C6/OC(=O)C(C)=C6OC)O[C@]5(O3)[C@@H]1CCN42 [DIDEHYDROSTEMOFOLINE] | 0.84 (≈ 2.18 µM) | 0.46 (≈ 1.19 µM) |  |  |  |  |  | 1.01 |  |  |  |
| CCCC[C@@]12C3CCN1[C@H]1C[C@H]2O[C@@]32O/C(=C3\OC(=O)C(C)=C3OC)[C@@H](C)[C@H]12 [STEMOFOLINE] | 2.04 (≈ 5.26 µM) | 1.46 (≈ 3.77 µM) |  |  |  |  |  | 0.59 |  |  |  |
| CC[C@@H]1[C@H]2CCCCN3[C@H]2[C@H](C[C@H]3[C@@H]2C[C@H](C)C(=O)O2)[C@@H]2[C@H]1OC(=O)[C@H]2C [TUBEROSTEMONINE] | > 500 |  |  | Active | inactive |  | Active |  | inactive | 100 | Active |
